Screening results as filed in PubChem BioAssay.
MC4R barr agon: agonists of human melanocortin 4 receptor (MC4R) beta-arrestin. P32245. U2OS MC4R beta-arrestin complementation, luminescence; percent of melanotan II response, DMSO zero. activation, % at 8.9 µM. 360,000 compounds, 0.98% hits;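 active means activation above a per-plate cutoff, the mean activation of sample wells on that plate plus 3 SD, cut at about 8% in these data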
Target sequence (P32245 whole entry, looked up): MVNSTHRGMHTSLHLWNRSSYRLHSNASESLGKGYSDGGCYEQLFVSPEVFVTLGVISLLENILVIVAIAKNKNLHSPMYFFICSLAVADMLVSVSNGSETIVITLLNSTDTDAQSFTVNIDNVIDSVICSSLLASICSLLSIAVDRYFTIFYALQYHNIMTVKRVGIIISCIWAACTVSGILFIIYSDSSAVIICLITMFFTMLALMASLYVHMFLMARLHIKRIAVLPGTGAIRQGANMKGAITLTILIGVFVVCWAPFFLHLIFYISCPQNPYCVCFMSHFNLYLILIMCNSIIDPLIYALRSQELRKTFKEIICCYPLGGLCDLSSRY
m5-HT2A agonist: mouse HTR2A agonism via beta-arrestin recruitment; P35363; CHO-K1 mHTR2A beta-arrestin complementation, luminescence; percent of 30 µM serotonin response; activation, % at 7.6 µM; 360,000 compounds, 0.66% hits; AID 624169;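 active means activation above a run cutoff, the mean activation of all tested compounds plus 3 SD, cut at about 14% in these data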;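 further: 0% = plate median of compound wells and 100% = 30 µM serotonin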
MC4R antag cAMP: human MC4R antagonism in cAMP assay. MC4R-expressing cells, MTII-stimulated cAMP, LANCE TR-FRET. P32245. 360,000 compounds, 0.48% hits. inhibition, % at 6.5 µM. AID 540295;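 active means inhibition above its plate's cutoff, the mean of tested wells on that plate plus 3 SD, cut at about 29% in these data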;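 further: 0% = Melanotan II alone and 100% = Melanotan II plus saturating MCL0020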
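Material: human MC4R-expressing U2OS cells. Probe or stimulus: Melanotan II challenge. Dosing: 6.5 µM single dose. Times: 30-min compound, 1-h challenge, 1-h detection, room temperature. Technique: TR-FRET with Eu-cAMP and labeled anti-cAMP, 671 nm. Replication: singlicate.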
EBI2 antag: EBI2 (human) antagonism. EBI2 beta-arrestin recruitment, luminescence, 7a,25-OHC stimulated. P32249. AID 651636. inhibition, % at 5 µM. 360,000 compounds, 0.81% hits; in the data active means inhibition above about 38%;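 further: enzyme fragment complementation signal reports receptor beta-arrestin coupling in cells; 0% = agonist plus DMSO wells and 100% = wells without agonist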
Target sequence (P32249 whole entry, looked up, the tested form may be a part): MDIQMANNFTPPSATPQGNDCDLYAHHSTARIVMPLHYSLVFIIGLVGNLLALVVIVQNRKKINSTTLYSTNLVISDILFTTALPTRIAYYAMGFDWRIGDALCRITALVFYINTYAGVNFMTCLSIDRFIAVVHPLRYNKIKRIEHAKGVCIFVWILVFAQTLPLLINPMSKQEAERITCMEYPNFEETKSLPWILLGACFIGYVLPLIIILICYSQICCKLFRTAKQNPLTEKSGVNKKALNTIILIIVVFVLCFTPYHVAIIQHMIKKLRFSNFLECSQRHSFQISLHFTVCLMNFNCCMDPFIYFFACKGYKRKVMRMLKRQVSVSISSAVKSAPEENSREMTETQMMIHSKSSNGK
* marks the source's active call; other numbers are inactive results; · = no result shown; ! = not confirmed by another sample. Sampled rows, rich in hits. Any-hit rate of the full collection: about 2.8%.

SMILES | MC4R barr agon | m5-HT2A agonist | MC4R antag cAMP | EBI2 antag
C[C@H](CO)N1C[C@H](C)[C@@H](CN(C)Cc2ccncc2)OCCCC[C@H](C)Oc2ccc(NC(=O)CCCN(C)C)cc2C1=O | · | -0.3 | · | -4.7
COc1ccc(S(=O)(=O)NC(=O)C2(C)CCN2C(=O)CC2CCCC2)cc1 (stereo not given) | 1.2 | -0.8 | 1.5 | -7.9
CN(CC(=O)Nc1ccccc1Br)C(=O)COc1ccc2ccccc2c1 | -0.2 | 2.3 | 4.6 | 19.1
COc1ccc(N=C2S/C(=C\c3ccc(N4CCOCC4)o3)C(=O)N2CCc2c[nH]c3ccccc23)cc1 | 3.3 | 1.0 | 14.3 | 80.9*
CCc1nc2ccc(C(=O)N3CCN(C(C)=O)CC3)cn2c1N(C=O)Cc1ccc(OC)cc1 | 0.3 | 1.1 | 7.7 | -0.2
N#C/C(=C\c1ccc(Cl)cc1)c1nc2ccccc2o1 | 8.9* | -2.8 | 3.5 | 7.7
CCCCNc1cc(=O)n(C)c(=O)n1C | -1.4 | 14.9* | 7.3 | -6.3
Cc1cccc(NC(=O)CCSc2ccccc2)c1C | 8.7* | 4.6 | 8.1 | -1.3
Cc1ccc2c(cnn2C(=O)CCCC(=O)NCc2ccc(Cl)cc2)c1 | 8.6* | 1.1 | -6.2 | -3.0
Cc1ccc(-n2c(C)nn(CC3CC3)c2=O)cc1 | 0.6 | -0.2 | 12.2 | -4.5
NS(=O)(=O)c1cc(Br)c2c(c1)S(=O)(=O)NCN2 | -2.7 | 1.7 | 2.4 | 3.7
O=C(Nc1nc2cc3c(cc2s1)OCO3)c1cccc(N2C(=O)CCC2=O)c1 | 1.5 | 7.4 | 8.7 | 10.5
O=C1C=CC(=O)N1c1ccc2c(c1)C(NC(=O)C(F)(F)F)c1ccccc1-2 (stereo not given) | -4.2 | 2.8 | 71.0* | 15.9
O=C(Nc1nnc(SCc2ccc(F)cc2)s1)c1ccccn1 | -2.1 | -7.0 | -4.7 | 66.6*
FC(F)(F)c1cccc(Sc2cc(C(F)(F)F)nc(-c3ccccn3)n2)c1 | 9.1* | 5.4 | 12.1 | -20.9
COc1ccc(Cn2c(-c3ccc(C)cc3)nc3c(c(=O)c4ccccc4n3C)c2=O)cc1 | 9.2* | 0.6 | 14.8 | -1.7
COC(=O)C[C@@H]1C[C@@H]2c3cc(NC(=O)NC4CCCCC4)ccc3O[C@@H]2[C@H](CO)O1 | -0.3 | 2.0 | 13.3 | -6.6
CC1(C(=O)NS(=O)(=O)c2ccccc2Cl)CCN1C(=O)CC1CCCC1 (stereo not given) | 0.7 | 3.6 | 11.2 | -7.9
Cc1ccccc1N1CCN(S(=O)(=O)c2nnc(NC(=O)c3ccco3)s2)CC1 | 0.9 | 11.1 | 1.6 | 1.8
COc1ccccc1OCCNC(=O)c1cccc(S(=O)(=O)NCc2ccccc2)c1 | -0.9 | -4.4 | 6.5 | 8.4
CCOc1ccccc1NC(=O)c1nc(S(=O)(=O)Cc2cccc(C)c2)ncc1Cl | -2.0 | -1.4 | 22.4 | 73.1*
CS(=O)(=O)c1ncc(Cl)c(C(=O)Nc2ccc3ccccc3c2)n1 | -5.3 | -6.8 | -12.2 | 56.9*
CC(C)(C)c1ccc(CC(=O)N2CCC2(C)C(=O)NS(=O)(=O)c2cccs2)cc1 (stereo not given) | 1.9 | -1.3 | 1.9 | -4.0
COC(=O)c1ccccc1NC(=O)c1nc(S(=O)(=O)Cc2ccccc2)ncc1Cl | -3.9 | 10.1 | 7.3 | 86.0*
CSc1ccccc1NC(=O)C1CC(c2ccccc2O)=NO1 (stereo not given) | 1.0 | -0.3 | 3.1 | 7.2
SMILES | MC4R barr agon | m5-HT2A agonist | MC4R antag cAMP | EBI2 antag
CN(C)CCCN(C(=O)COc1ccc(Cl)cc1)c1nc2ccc(F)cc2s1 | 0.9 | -5.8 | 5.6 | -5.0
C[C@@H]1CN([C@@H](C)CO)C(=O)CCCn2nncc2CO[C@@H]1CN(C)C(=O)Nc1ccc(C(C)(C)C)cc1 | -1.1 | 1.9 | -2.9 | -5.7
C/C(N)=C(/C#N)C(=O)COC(=O)c1cc(-c2ccc(Br)cc2)nc2ccccc12 | 8.4*! | 0.0 | 24.0 | 23.6
CCOc1ccc(OCCC(=O)OCC(=O)NCCc2ccc(S(N)(=O)=O)cc2)cc1 | -1.8 | 3.1 | 16.4 | -6.8
CCOc1ccc(Nc2oc(-c3ccc(Cl)cc3)nc2C#N)cc1 | 8.9* | -0.1 | -14.3 | 9.3
CCN(C(=O)c1ccc(NC(C)=O)cc1)c1ccccc1C | -0.4 | 1.0 | 8.6 | -3.4
Nc1nonc1-n1nnc(C(=O)N/N=C/c2ccc(Br)cc2)c1-c1ccc2c(c1)OCO2 | 8.8* | 5.3 | 7.1 | 10.6
O=C(O)CCC(=O)N1CCN(c2cccc(Cl)c2)CC1 | -0.4 | 14.1 | 2.5 | -9.4
O=C(Nc1cc(Br)ccc1O)C1CC(c2ccccc2Cl)=NO1 (stereo not given) | 8.6* | 2.7 | 5.2 | 3.3
COC(=O)c1c(NC(C)=O)sc2c1CCN(Cc1ccccc1)C2 | 1.9 | 0.4 | 11.9 | 14.7
Cc1ccc2nc(N(CCCN(C)C)C(=O)COc3ccc(Cl)cc3)sc2c1 | 8.8* | -10.4 | -5.2 | -1.1
Cc1cc(C)cc(Cn2cc(CN3CC(N4CCCCC4)CS3(=O)=O)nn2)c1 (stereo not given) | · | -5.5 | · | -11.6
CCc1ccc(Nc2nc(N)nc(CSc3nnnn3-c3ccccc3)n2)cc1 | 8.5* | -1.9 | -10.8 | 16.1
Cc1cc(C(C)(C)C)cc(C)c1S(=O)(=O)N1CC(=O)Nc2ccccc21 | 8.7* | 12.8 | 7.3 | 6.7
O=C(/C=C/c1ccccc1)NC(=S)Nc1ccc(N2CCOCC2)cc1 | 14.0* | -1.7 | 5.9 | 4.4
CC(=O)Nc1ccc(CN(C)c2c(C)nc3ccc(C(=O)Nc4ccc(Cl)c(Cl)c4)cn23)cc1 | -0.8 | -6.9 | 12.0 | 6.1
CN(C(=O)CSc1nc(-c2ccccc2)cn1N)C(c1ccccc1)c1ccccc1 | 3.8 | -1.4 | 16.7 | 36.3*
Cc1cccc(C)c1-n1nnnc1C1(C)CCC(=O)N1CCCN1CCOCC1 (stereo not given) | · | -1.4 | · | 2.1
Cc1cc(C)cc(NC(=O)CSc2nc(CSc3ccc(Cl)cc3)cc(=O)[nH]2)c1 | 8.6* | 3.1 | 4.7 | -5.0
CCS(=O)(=O)c1ncc(Cl)c(C(=O)Nc2ccc(C)cc2)n1 | -0.4 | -0.5 | 0.1 | 52.6*
Cc1ccc(-c2noc(CCC(=O)Nc3cc(C)ccn3)n2)cc1 | 9.2* | 11.4 | 11.4 | -4.6
O=C(O)c1ccc(NS(=O)(=O)c2ccc(C(=O)Nc3ccccc3)cc2)cc1 | -1.5 | -3.9 | 1.9 | -4.2
C=C1CC(Cn2cc(Br)c(=O)[nH]c2=O)(c2ccc(-c3ccccc3)cc2)OC1=O (stereo not given) | -1.5 | 5.5 | 5.6 | 84.1*
CCOc1ccc(-c2cc(C(=O)NCc3ccccc3)[nH]n2)c(C)c1 | 0.1 | -1.8 | 4.1 | 8.8
COc1ccc(Cn2c(C3CC3)nc3ccc(NC(=O)c4cccnc4)cc3c2=O)cc1 | -2.0 | -5.4 | -5.2 | 53.1*
SMILES | MC4R barr agon | m5-HT2A agonist | MC4R antag cAMP | EBI2 antag
C[C@@H]1CN([C@@H](C)CO)C(=O)CCCn2nncc2CO[C@H]1CN(C)Cc1ccc2c(c1)OCCO2 | 0.0 | 0.7 | 5.2 | -8.8
FC(F)(F)c1cccc(NC(=S)Nc2ccc(Cl)c(Cl)c2)c1 | 3.1 | -2.3 | -6.0 | -6.4
CN(C)CCN1CCN(C2CN(Cc3ccc([N+](=O)[O-])cc3)S(=O)(=O)C2)CC1 (stereo not given) | · | -2.6 | · | -9.1
O=C(c1ccccc1)N1CCc2ccccc21 | 1.9 | 4.8 | -6.6 | -8.7
CCN1CCN(C(=O)c2cc3ccc(OC)cc3[nH]2)CC1 | -1.7 | -7.4 | 11.5 | 23.7
C=C(CN(C)C)C(=O)c1ccc(OC2OC(COC(C)=O)C(OC(C)=O)C(OC(C)=O)C2OC(C)=O)cc1 (stereo not given) | -1.2 | -1.7 | -27.4 | 72.2*
